# ChEMBL document CHEMBL4024793, “Development of Stem-Cell-Mobilizing Agents Targeting CXCR4 Receptor for Peripheral Blood Stem Cell Transplantation and Beyond” (J Med Chem, 2018)
# Legend:
# [1] = test system: Rattus norvegicus; assay: Cardiotoxicity in Sprague-Dawley rat assessed as effect on heart weight at 50 mg/kg/day, sc administered for 14 days relative to control; format: toxicity, organism-based; conditions: in vivo, 336 h
# How it was run: (§1)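 Non-GLP 14-day repeated-dose study in SD rats given 50 mg/kg/day SC. Major organs (liver, kidney, lung, heart) compared with vehicle for size, weight and colour. Blood analysed for hematological and biochemical parameters.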
# [2] = test system: Rattus norvegicus; assay: Toxicity in Sprague-Dawley rat assessed as effect on biochemistry parameters at 50 mg/kg/day, sc administered for 14 days relative to control; format: organism-based; conditions: in vivo, 336 h; how it was run: as §1
# [3] = test system: Rattus norvegicus; assay: Hepatotoxicity in Sprague-Dawley rat assessed as effect on liver color at 50 mg/kg/day, sc administered for 14 days relative to control; format: toxicity, organism-based; conditions: in vivo, 336 h; how it was run: as §1
# [4] = test system: Mus musculus; assay: In vivo antagonist activity at CXCR4 in C57BL/6 mouse assessed as induction of monocytes molization at 35 mg/kg, sc measured after 2 hrs relative to AMD3100; format: functional; set-up: scale not given: the % may be the effect or the level left
# How it was run: (§2)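 C57BL/6 mice given a single SC injection at 6 or 35 mg/kg. Blood collected 2 h after dosing and analysed for total white blood cells, neutrophils, lymphocytes and monocytes.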
# [5] = molecular target: Cytochrome P450 2D6 (Homo sapiens, UniProt P10635); assay: Inhibition of human liver microsomal CYP2D6; format: ADME
# Chain of Cytochrome P450 2D6 (P10635 whole entry): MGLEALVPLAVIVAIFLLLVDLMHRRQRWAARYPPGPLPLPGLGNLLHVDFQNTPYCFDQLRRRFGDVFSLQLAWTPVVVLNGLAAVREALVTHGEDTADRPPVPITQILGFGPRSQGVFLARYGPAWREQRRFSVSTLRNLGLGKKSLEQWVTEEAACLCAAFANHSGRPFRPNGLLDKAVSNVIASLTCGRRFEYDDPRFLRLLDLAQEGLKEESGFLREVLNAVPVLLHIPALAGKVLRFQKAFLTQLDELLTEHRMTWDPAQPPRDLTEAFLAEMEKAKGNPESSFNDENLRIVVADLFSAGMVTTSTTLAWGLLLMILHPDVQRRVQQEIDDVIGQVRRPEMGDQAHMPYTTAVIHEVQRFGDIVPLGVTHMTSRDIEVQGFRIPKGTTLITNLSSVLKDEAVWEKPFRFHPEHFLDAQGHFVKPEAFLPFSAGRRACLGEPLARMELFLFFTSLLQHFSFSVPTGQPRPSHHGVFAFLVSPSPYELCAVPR
# [6] = molecular target: Cytochrome P450 2C19 (Homo sapiens, UniProt P33261); assay: Inhibition of human liver microsomal CYP2C19; format: ADME
# Chain of Cytochrome P450 2C19 (P33261 whole entry): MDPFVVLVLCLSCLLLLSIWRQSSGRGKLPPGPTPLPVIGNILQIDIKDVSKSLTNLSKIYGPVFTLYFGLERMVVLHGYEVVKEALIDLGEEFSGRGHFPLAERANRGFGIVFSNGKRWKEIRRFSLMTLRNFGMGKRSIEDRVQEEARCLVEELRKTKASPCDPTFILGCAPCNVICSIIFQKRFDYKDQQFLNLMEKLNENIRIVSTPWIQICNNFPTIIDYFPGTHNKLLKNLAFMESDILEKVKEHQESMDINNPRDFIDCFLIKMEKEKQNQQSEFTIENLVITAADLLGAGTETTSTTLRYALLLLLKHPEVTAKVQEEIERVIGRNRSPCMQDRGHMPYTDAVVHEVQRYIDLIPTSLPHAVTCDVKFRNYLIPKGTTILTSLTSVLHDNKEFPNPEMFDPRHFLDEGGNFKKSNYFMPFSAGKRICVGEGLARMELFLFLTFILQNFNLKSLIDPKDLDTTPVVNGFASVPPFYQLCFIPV
# [7] = test system: Mus musculus; assay: Induction hematopoietic stem cell mobilization in sc dosed C57BL/6 mouse assessed as increase in CXCR4+ cells in blood measured after 2 hrs by APC-conjugated anti-CXCR4 -staining based flow cytometry relative to vehicle control; format: functional; conditions: C57BL/6, sc, read-out: MED
# How it was run: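 Male C57BL/6 mice, 8–10 weeks old, given a single SC injection at escalating doses of 1, 6, 20, 35 and 50 mg/kg. Blood collected 2 h later and stained with antibodies including APC-anti-CXCR4. CXCR4⁺ cells counted by flow cytometry, at least 60,000 events per sample. n = 3 per group; mean ± SEM; t test against vehicle.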
# [8] = test system: Rattus norvegicus; assay: Toxicity in Sprague-Dawley rat assessed as effect on lung color at 50 mg/kg/day, sc administered for 14 days relative to control; format: organism-based; conditions: in vivo, 336 h; how it was run: as §1
# [9] = test system: Mus musculus; assay: Therapeutic ratio of MTD for sc dosed C57BL/6 mouse to MED for hematopoietic stem cell mobilization in sc dosed C57BL/6 mouse
# How it was run: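 MTD: C57BL/6 or ICR male mice dosed SC from low to high, n = 3 per group; MTD is the highest dose with zero mortality (0/3). MED: lowest SC dose raising blood CXCR4⁺ cells at 2 h, by flow cytometry, in the escalating-dose study. Ratio calculated as MTD/MED.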
# [10] = molecular target: T1, C-X-C chemokine receptor type 4 (Homo sapiens, UniProt P61073); assay: Antagonist activity at human CXCR4 expressed in CHOK1 cells assessed as inhibition of SDF1a-induced cAMP accumulation at 10 uM preincubated for 30 mins followed agonist addition measured after 30 to 60 mins; format: functional, cell-based
# T1 sequence (P61073 whole entry): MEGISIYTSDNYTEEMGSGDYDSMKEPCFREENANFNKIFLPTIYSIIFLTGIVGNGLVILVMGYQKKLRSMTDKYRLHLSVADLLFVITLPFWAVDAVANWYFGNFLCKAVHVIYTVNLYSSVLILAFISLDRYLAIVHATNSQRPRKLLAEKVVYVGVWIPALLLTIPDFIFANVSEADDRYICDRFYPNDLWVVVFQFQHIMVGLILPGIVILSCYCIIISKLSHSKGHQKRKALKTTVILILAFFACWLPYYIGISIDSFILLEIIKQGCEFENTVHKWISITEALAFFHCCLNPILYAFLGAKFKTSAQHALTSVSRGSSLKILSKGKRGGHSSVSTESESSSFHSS
# How it was run: (§3)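 GPCR cAMP assay with a single test concentration of 10 μM; result expressed as percentage inhibition for each chemokine receptor.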
# [11] = test system: Rattus norvegicus; assay: Toxicity in Sprague-Dawley rat assessed as effect on hematology parameters at 50 mg/kg/day, sc administered for 14 days relative to control; format: organism-based; conditions: in vivo, 336 h; how it was run: as §1
# [12] = test system: Rattus norvegicus; assay: Toxicity in Sprague-Dawley rat assessed as effect on lung weight at 50 mg/kg/day, sc administered for 14 days relative to control; format: organism-based; conditions: in vivo, 336 h; how it was run: as §1
# [13] = test system: Rattus norvegicus; assay: Cardiotoxicity in Sprague-Dawley rat assessed as effect on heart size at 50 mg/kg/day, sc administered for 14 days relative to control; format: toxicity, organism-based; conditions: in vivo, 336 h; how it was run: as §1
# [14] = test system: Rattus norvegicus; assay: Hepatotoxicity in Sprague-Dawley rat assessed as effect on liver size at 50 mg/kg/day, sc administered for 14 days relative to control; format: toxicity, organism-based; conditions: in vivo, 336 h; how it was run: as §1
# [15] = test system: Rattus norvegicus; assay: Cardiotoxicity in Sprague-Dawley rat assessed as effect on heart color at 50 mg/kg/day, sc administered for 14 days relative to control; format: toxicity, organism-based; conditions: in vivo, 336 h; how it was run: as §1
# [16] = molecular target: Cytochrome P450 3A4 (Homo sapiens, UniProt P08684); assay: Inhibition of human liver microsomal CYP3A4; format: ADME
# Chain of Cytochrome P450 3A4 (P08684 whole entry): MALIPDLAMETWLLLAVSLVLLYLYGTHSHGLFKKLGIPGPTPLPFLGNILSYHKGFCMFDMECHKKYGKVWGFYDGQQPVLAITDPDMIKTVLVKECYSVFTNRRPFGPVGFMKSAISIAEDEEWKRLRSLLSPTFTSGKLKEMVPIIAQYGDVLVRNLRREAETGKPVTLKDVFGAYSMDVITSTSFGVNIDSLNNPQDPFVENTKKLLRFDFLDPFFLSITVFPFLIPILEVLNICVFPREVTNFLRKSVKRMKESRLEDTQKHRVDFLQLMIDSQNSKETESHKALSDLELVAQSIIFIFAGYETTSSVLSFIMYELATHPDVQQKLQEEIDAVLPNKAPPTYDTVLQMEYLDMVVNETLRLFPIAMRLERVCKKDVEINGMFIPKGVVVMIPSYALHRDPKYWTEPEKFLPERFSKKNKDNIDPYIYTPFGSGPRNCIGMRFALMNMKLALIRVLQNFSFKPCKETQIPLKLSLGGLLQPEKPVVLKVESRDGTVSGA
# [17] = molecular target: Cytochrome P450 1A2 (Homo sapiens, UniProt P05177); assay: Inhibition of human liver microsomal CYP1A2; format: ADME
# Chain of Cytochrome P450 1A2 (P05177 whole entry): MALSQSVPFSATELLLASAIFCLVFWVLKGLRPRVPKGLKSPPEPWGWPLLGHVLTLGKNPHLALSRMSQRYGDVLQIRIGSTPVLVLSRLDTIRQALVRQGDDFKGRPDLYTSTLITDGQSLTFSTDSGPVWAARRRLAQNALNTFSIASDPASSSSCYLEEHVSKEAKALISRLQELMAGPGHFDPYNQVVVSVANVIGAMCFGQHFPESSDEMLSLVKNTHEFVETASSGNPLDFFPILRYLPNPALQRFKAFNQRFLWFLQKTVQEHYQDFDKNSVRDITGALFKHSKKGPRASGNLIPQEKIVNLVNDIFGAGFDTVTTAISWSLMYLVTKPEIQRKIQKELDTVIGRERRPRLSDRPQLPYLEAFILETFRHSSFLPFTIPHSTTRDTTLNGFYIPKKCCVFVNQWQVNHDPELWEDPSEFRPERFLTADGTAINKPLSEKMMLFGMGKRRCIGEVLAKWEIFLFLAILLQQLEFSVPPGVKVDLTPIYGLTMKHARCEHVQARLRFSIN
# [18] = test system: Mus musculus; assay: Induction of hematopoietic stem cell mobilization in C57BL/6 mouse assessed as induction of movement of HSCs and EPCs into peripheral circulation at 35 mg/kg, sc measured after 2 hrs by flow cytometric analysis relative to control; format: functional
# [19] = molecular target: C-C chemokine receptor type 7 (Homo sapiens) (UniProt P32248); assay: Antagonist activity at human CCR7 expressed in CHOK1 cells assessed as inhibition of CCL19-induced cAMP accumulation at 10 uM preincubated for 30 mins followed agonist addition measured after 30 to 60 mins; format: functional, cell-based; how it was run: as §3
# Chain of C-C chemokine receptor type 7 (Homo sapiens) (P32248 whole entry): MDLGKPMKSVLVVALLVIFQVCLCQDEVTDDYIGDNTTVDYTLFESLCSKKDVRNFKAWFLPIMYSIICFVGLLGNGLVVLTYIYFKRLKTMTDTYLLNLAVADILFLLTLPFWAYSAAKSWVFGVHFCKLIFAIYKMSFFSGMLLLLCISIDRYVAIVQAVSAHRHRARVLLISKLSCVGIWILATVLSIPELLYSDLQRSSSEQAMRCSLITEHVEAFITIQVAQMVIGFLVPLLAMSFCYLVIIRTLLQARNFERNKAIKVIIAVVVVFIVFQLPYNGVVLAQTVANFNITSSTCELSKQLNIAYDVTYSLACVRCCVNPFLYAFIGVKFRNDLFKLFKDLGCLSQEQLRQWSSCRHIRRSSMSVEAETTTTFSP
# [20] = molecular target: T1, C-X-C chemokine receptor type 4; assay: Displacement of [125I]CXCL12 from human CXCR4 expressed in HEK293 cell membranes after 1.5 hrs by Topcount method
# [21] = molecular target: C-X-C chemokine receptor type 6 (Homo sapiens) (UniProt O00574); assay: Antagonist activity at human CXCR6 at 10 uM preincubated for 30 mins followed agonist addition measured after 30 to 60 mins by cAMP assay; format: functional; how it was run: as §3
# Chain of C-X-C chemokine receptor type 6 (Homo sapiens) (O00574 whole entry, looked up): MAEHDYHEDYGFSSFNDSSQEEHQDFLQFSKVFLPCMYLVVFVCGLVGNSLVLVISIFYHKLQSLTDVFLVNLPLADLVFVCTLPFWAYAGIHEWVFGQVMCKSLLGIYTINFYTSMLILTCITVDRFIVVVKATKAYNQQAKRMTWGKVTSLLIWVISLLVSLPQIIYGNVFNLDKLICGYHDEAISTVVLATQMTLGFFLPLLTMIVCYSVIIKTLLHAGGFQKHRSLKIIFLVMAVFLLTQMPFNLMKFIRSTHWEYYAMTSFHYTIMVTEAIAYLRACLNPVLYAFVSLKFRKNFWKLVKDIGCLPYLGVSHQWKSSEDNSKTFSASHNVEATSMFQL
# [22] = test system: Mus musculus; assay: In vivo antagonist activity at CXCR4 in C57BL/6 mouse assessed as induction of lymphocytes molization at 35 mg/kg, sc measured after 2 hrs relative to AMD3100; format: functional; set-up: scale not given: the % may be the effect or the level left; how it was run: as §2
# [23] = molecular target: C-X-C chemokine receptor type 5 (Homo sapiens) (UniProt P32302); assay: Antagonist activity at human CXCR5 expressed in CHOK1 cells assessed as inhibition of CXCL13-induced cAMP accumulation at 10 uM preincubated for 30 mins followed agonist addition measured after 30 to 60 mins; format: functional, cell-based; how it was run: as §3
# Chain of C-X-C chemokine receptor type 5 (Homo sapiens) (P32302 whole entry): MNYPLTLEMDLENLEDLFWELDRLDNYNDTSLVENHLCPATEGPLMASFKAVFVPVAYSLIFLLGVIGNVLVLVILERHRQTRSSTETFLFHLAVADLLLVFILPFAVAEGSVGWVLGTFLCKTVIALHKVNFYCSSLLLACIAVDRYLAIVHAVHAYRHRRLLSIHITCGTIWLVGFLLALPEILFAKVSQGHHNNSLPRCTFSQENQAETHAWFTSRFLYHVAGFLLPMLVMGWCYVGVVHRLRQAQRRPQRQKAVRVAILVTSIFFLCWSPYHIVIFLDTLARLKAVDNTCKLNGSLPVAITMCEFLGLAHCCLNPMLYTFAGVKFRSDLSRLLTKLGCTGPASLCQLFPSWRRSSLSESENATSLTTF
# [24] = test system: Rattus norvegicus; assay: Toxicity in Sprague-Dawley rat assessed as effect on lung size at 50 mg/kg/day, sc administered for 14 days relative to control; format: organism-based; conditions: in vivo, 336 h; how it was run: as §1
# [25] = test system: Mus musculus; assay: Induction of hematopoietic stem cell mobilization in C57BL/6 mouse assessed as increase in CFU-GM colonies from PBMC at 35 mg/kg, sc administered on day 5 post 100 ug/kg/day G-CSF addition for 4 days measured after 2 hrs post compound dose by colony forming assay relative to AMD3100; format: functional
# How it was run: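 Male C57BL/6 mice given G-CSF 100 µg/kg SC daily for 4 days. On day 5, G-CSF was co-injected SC with compound. Heparinized blood taken 2 h later; PBMCs isolated and cultured in methylcellulose medium for 10–14 days. CFU-GM colonies (aggregates of ≥50 cells) counted under an inverted microscope. Mean ± SEM, 8–12 mice per group, t test.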
# [26] = test system: Mus musculus; assay: In vivo antagonist activity at CXCR4 in C57BL/6 mouse assessed as induction of monocytes molization at 35 mg/kg, sc measured after 2 hrs relative to untreated control; format: functional
# [27] = molecular target: C-C chemokine receptor type 10 (Homo sapiens) (UniProt P46092); assay: Antagonist activity at human CCR10 expressed in CHOK1 cells assessed as inhibition of CCL27-induced cAMP accumulation at 10 uM preincubated for 30 mins followed agonist addition measured after 30 to 60 mins; format: functional, cell-based; how it was run: as §3
# Chain of C-C chemokine receptor type 10 (Homo sapiens) (P46092 whole entry): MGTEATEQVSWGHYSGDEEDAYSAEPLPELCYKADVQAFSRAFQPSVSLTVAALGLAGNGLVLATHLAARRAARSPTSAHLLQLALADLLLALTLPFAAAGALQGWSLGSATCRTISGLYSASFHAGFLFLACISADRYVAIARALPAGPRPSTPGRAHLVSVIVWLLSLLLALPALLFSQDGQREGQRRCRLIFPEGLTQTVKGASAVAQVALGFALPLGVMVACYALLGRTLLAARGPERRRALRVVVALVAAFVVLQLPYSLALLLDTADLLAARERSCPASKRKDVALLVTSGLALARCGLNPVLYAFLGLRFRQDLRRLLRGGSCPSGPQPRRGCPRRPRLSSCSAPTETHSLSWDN
compound,measurement,setting,value
Cc1cc(NC2CCN(C(=O)CCNCC(=O)O)CC2)nc(NCc2cn(CCCNCCCNC3CCCCC3)nn2)n1,Activity,[1],Non-Toxic
same,Activity,[2],Non-Toxic
same,Activity,[3],Non-Toxic
same,Activity,[4],30 - 50%
same,IC50,[5],> 100 µM
same,IC50,[6],> 100 µM
same,minimal effective dose,[7],6 mg/kg
same,Activity,[8],Non-Toxic
same,TI,[9],12.5
same,Efficacy,[10],73.4%
same,Activity,[11],Non-Toxic
same,Activity,[12],Non-Toxic
same,Activity,[13],Non-Toxic
same,Activity,[14],Non-Toxic
same,Activity,[15],Non-Toxic
same,IC50,[16],> 100 µM
same,IC50,[17],> 100 µM
same,fold change (FC),[18],7
same,Efficacy,[19],-4.2%
same,IC50,[20],0.0342 µM
same,Efficacy,[21],-3.9%
same,Activity,[22],30 - 50%
same,Efficacy,[23],-11%
same,Activity,[24],Non-Toxic
same,fold change (FC),[25],1.6
same,fold change (FC),[26],2 - 4
same,Efficacy,[27],0.5%
